The values that follow come from PMC8161485 (ACS Central Science, 2021).

Assay [1] addresses T1, P450BM3 variant V-H10(R47C,A87I) (Priestia megaterium, UniProt P14779, A181T/A185V/A198V/A291V/E253G/F206C/F88I/H237Q/L354V/P143S/R256S/R48C/S227R/T176I/V79N).
T1 sequence (P14779 1-1049 R48C/V79N/F88I/P143S/T176I/A181T/A185V/A198V/F206C/S227R/H237Q/E253G/R256S/A291V/L354V): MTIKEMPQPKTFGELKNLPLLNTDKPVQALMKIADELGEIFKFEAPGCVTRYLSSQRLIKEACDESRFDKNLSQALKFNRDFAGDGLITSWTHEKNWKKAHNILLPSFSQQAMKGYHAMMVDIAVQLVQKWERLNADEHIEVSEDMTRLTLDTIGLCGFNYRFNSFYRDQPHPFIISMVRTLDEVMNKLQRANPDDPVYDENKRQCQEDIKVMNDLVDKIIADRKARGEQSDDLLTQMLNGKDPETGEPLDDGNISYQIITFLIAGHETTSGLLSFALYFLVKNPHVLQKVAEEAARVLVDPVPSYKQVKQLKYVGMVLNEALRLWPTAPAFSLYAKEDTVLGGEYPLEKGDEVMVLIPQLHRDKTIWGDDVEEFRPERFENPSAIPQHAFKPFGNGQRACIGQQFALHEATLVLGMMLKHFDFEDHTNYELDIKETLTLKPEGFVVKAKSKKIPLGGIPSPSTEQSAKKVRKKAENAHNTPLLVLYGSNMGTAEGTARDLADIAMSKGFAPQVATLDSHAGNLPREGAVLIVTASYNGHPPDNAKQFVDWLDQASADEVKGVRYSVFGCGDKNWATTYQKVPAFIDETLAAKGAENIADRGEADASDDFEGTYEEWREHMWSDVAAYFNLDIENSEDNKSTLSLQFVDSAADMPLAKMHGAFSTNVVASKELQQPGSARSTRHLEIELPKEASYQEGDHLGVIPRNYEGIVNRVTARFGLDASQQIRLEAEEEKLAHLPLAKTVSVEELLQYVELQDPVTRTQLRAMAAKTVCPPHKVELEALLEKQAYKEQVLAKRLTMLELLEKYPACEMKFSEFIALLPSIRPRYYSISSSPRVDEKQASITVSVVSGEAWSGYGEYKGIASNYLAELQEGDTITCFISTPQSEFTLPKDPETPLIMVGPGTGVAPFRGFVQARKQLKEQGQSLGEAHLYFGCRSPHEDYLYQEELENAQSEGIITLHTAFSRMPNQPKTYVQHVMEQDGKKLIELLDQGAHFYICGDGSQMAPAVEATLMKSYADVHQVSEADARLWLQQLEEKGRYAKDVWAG
Briefly: Heme spin shift binding of MCL to P450 variant V-H10. Details: species or system Bacillus megaterium. Put shortly:
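Purified P450 (3 μM) in 50 mM or 1 M potassium phosphate, pH 8.0, titrated with test compound (5–2000 μM) from a 50 mM ethanol stock. Difference spectra (350–500 nm) were recorded at each step. Absorbance change at 390/420 nm (high/low spin) was fitted to a 1:1 binding model for KD. At least triplicate, room temperature.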

The target in assay [2] is T2, P450BM3 variant V-H10(A87I) (Priestia megaterium, UniProt P14779, A181T/A185V/A198V/A291V/E253G/F206C/F88I/H237Q/L354V/P143S/R256S/S227R/T176I/V79N).
T2 sequence (P14779 1-1049 V79N/F88I/P143S/T176I/A181T/A185V/A198V/F206C/S227R/H237Q/E253G/R256S/A291V/L354V): T1 sequence (P14779 1-1049 R48C/V79N/F88I/P143S/T176I/A181T/A185V/A198V/F206C/S227R/H237Q/E253G/R256S/A291V/L354V) with C48R
The assay can be described thus: Heme spin shift binding of MCL to P450 variant V-H10. More on the design: species or system Bacillus megaterium. Put shortly:
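Purified P450 (3 μM) in 50 mM potassium phosphate, pH 8.0, titrated with test compound (5–2000 μM) from a 50 mM ethanol stock. A difference spectrum (350–500 nm) was taken at each step. Absorbance change at 390/420 nm (high/low spin) was plotted against concentration, with KD from a nonlinear 1:1 binding fit. At least triplicate, room temperature.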

SMILES strings stand for the structures. Positions count from the first letter of the chain named.

As for `C=C1C(=O)O[C@H]2[C@H]1CCC(C)=C1CC[C@@](C)(O)[C@@H]12` [MCL, micheliolide], the Kd in assay [1] (50 mM KPi pH 8.0, room temperature) came to 365 ± 53 µM; in assay [1] (1 M KPi buffer (pH 8.0)) it was 128 µM; in assay [2], 1250 ± 54 µM.

In general, Kd refers to the free concentration of one partner at which half of the binding sites on the other are occupied at equilibrium, for simple one-to-one binding.
